Tested on: alkaline phosphatase
Experiment: Enzyme inhibition kinetic study
Format: biochemical
Conditions: inhibitor 0.00, 1.15, 2.30, 4.60 and 9.20 μM; substrate p-NPP
Outline: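 Enzyme, buffer and pre-incubation were as in the AP inhibition assay. p-NPP was used at 10, 5, 2.5, […] and 0.625 mM. Maximum initial velocities came from the linear part of absorbance over up to 10 min. Inhibition type was assigned from Lineweaver–Burk plots of 1/V vs. 1/[S].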

Which “type of enzyme inhibition (Lineweaver–Burk plot)” value does the source give for COc1ccc(C=C2Oc3cc(Cl)cc([N+](=O)[O-])c3C2=O)cc1 [Compound 20, 6-Chloro-2-(4-methoxybenzylidene)-4-nitrobenzofuran-3(2H)-one] here?
The value was “non-competitive”.

Biological target: AP
Experiment: not given
Conditions: traditional AP inhibitors; ref 34g; cited from earlier work

Which Ki does the source give for Cn1c(=O)c2[nH]cnc2n(C)c1=O [theophylline] here?
The Ki was 82 µM.

With c1ccc([C@H]2CN3CCSC3=N2)cc1 [levamisole] as the molecule, how does the Ki read?
Its Ki is 16 µM.

Biological target: CIAP (calf intestinal alkaline phosphatase) (Bos taurus, UniProt P19111)
Sequence (P19111 20-506 limits assumed): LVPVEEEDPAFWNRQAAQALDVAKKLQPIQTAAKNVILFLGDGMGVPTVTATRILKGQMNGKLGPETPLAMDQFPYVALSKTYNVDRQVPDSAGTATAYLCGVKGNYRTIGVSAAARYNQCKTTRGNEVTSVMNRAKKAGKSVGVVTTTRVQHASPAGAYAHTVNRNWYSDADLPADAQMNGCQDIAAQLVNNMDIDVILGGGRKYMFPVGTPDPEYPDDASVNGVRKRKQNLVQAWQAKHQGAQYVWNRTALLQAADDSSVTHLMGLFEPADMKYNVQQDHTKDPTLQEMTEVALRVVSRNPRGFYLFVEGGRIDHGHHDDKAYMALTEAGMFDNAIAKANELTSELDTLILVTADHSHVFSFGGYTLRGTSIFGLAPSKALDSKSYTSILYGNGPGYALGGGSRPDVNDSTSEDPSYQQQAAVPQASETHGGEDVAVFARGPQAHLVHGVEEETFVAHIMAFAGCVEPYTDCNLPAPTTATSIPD
Experiment: Alkaline phosphatase
Format: biochemical
Conditions: Alkaline phosphatase IC50 ± SEM, CIAP, substrate p-NPP, pH 9.5, 37 °C; mean ± SEM; NA = No activity

Which IC50 does the source give for CN(C)c1ccc(C=CC(=O)c2cc(Cl)cc([N+](=O)[O-])c2O)cc1 [Compound 6, 1-(5-Chloro-2-hydroxy-3-nitrophenyl)-3-(4-(dimethylamino)phenyl)prop-2-en-1-one] here?
The IC50 was 3.02 ± 0.087 µM.

Which IC50 does the source give for O=C1C(=Cc2ccc(Cl)cc2)Oc2cc(Cl)cc([N+](=O)[O-])c21 [Compound 16, 6-Chloro-2-(4-chlorobenzylidene)-4-nitrobenzofuran-3(2H)-one] here?
Its IC50 is 2.13 ± 0.034 µM.

With O=C(C=Cc1ccc(F)cc1)c1cc(Cl)cc([N+](=O)[O-])c1O [Compound 5, 1-(5-Chloro-2-hydroxy-3-nitrophenyl)-3-(4-fluorophenyl)prop-2-en-1-one] as the molecule, how does the IC50 read?
Its IC50 is 7.55 ± 0.265 µM.

For O=C1C(=Cc2cccs2)Oc2cc(Cl)cc([N+](=O)[O-])c21 [Compound 19, 6-Chloro-4-nitro-2-(thiophen-2-ylmethylene)benzofuran-3(2H)-one], which IC50 is on record?
The IC50 was 5.88 ± 0.083 µM.

Which IC50 does the source give for O=C(C=Cc1ccc(Cl)cc1)c1cc(Br)cc(Br)c1O [Compound 2, 3-(4-Chlorophenyl)-1-(3,5-dibromo-2-hydroxyphenyl)prop-2-en-1-one] here?
Its IC50 is 6.23 ± 0.098 µM.

Which IC50 does the source give for Cc1ccc(C=CC(=O)c2cc(Cl)cc([N+](=O)[O-])c2O)c(C)c1 [Compound 8, 1-(5-Chloro-2-hydroxy-3-nitrophenyl)-3-(2,4-dimethylphenyl)prop-2-en-1-one] here?
Its IC50 is 12.6 ± 0.298 µM.

Which IC50 does the source give for O=C1C(=Cc2ccc(C(F)(F)F)cc2)Oc2cc(Br)cc(Br)c21 [Compound 13, 4,6-Dibromo-2-(4-(trifluoromethyl)benzylidene)benzofuran-3(2H)-one] here?
Its IC50 is 5.79 ± 0.081 µM.

With O=C(C=Cc1cccs1)c1cc(Cl)cc([N+](=O)[O-])c1O [Compound 9, 1-(5-Chloro-2-hydroxy-3-nitrophenyl)-3-(thiophen-2-yl)prop-2-en-1-one] as the molecule, how does the IC50 read?
The IC50 was 8.45 ± 0.245 µM.

For COc1cc(C=CC(=O)c2cc(Cl)cc([N+](=O)[O-])c2O)ccc1OCc1ccccc1 [Compound 11, 3-(4-(Benzyloxy)-3-methoxyphenyl)-1-(5-chloro-2-hydroxy-3-nitrophenyl)prop-2-en-1-one], which IC50 is on record?
The IC50 was 9.56 ± 0.263 µM.

Which IC50 does the source give for COc1cc(C=C2Oc3cc(Cl)cc([N+](=O)[O-])c3C2=O)ccc1OCc1ccccc1 [Compound 22, 2-(4-(Benzyloxy)-3-methoxybenzylidene)-6-chloro-4-nitrobenzofuran-3(2H)-one] here?
The IC50 was 5.54 ± 0.079 µM.

With COc1ccc(C=CC(=O)c2cc(Cl)cc([N+](=O)[O-])c2O)cc1 [Compound 4, 1-(5-Chloro-2-hydroxy-3-nitrophenyl)-3-(4-methoxyphenyl)prop-2-en-1-one] as the molecule, how does the IC50 read?
The IC50 was 3.14 ± 0.176 µM.

Which IC50 does the source give for O=C1C(=Cc2ccc(F)cc2)Oc2cc(Cl)cc([N+](=O)[O-])c21 [Compound 17, 6-Chloro-2-(4-fluorobenzylidene)-4-nitrobenzofuran-3(2H)-one] here?
Its IC50 is 4.88 ± 0.086 µM.

Which IC50 does the source give for COc1ccc(C=C2Oc3cc(Cl)cc([N+](=O)[O-])c3C2=O)cc1 [Compound 20, 6-Chloro-2-(4-methoxybenzylidene)-4-nitrobenzofuran-3(2H)-one] here?
The IC50 was 1.05 ± 0.029 µM.

Which IC50 does the source give for CCCOc1ccc(C=C2Oc3cc(Cl)cc([N+](=O)[O-])c3C2=O)cc1OC [Compound 21, 6-Chloro-2-(3-methoxy-4-propoxybenzylidene)-4-nitrobenzofuran-3(2H)-one] here?
The IC50 was 2.33 ± 0.059 µM.

With CN(C)c1ccc(C=C2Oc3cc(Cl)cc([N+](=O)[O-])c3C2=O)cc1 [Compound 15, 6-Chloro-2-(4-(dimethylamino)benzylidene)-4-nitrobenzofuran-3(2H)-one] as the molecule, how does the IC50 read?
The IC50 was 2.15 ± 0.056 µM.

For CCCOc1ccc(C=CC(=O)c2cc(Cl)cc([N+](=O)[O-])c2O)cc1OC [Compound 10, 1-(5-Chloro-2-hydroxy-3-nitrophenyl)-3-(3-methoxy-4-propoxyphenyl)prop-2-en-1-one], which IC50 is on record?
The IC50 was 6.97 ± 0.097 µM.

Which IC50 does the source give for O=C1C(=Cc2ccc(Cl)cc2)Oc2cc(Br)cc(Br)c21 [Compound 12, 4,6-Dibromo-2-(4-chlorobenzylidene)benzofuran-3(2H)-one] here?
The IC50 was 2.16 ± 0.048 µM.

For O=C1C(=Cc2ccco2)Oc2cc(Br)cc(Br)c21 [Compound 14, 4,6-Dibromo-2-(furan-2-ylmethylene)benzofuran-3(2H)-one], which IC50 is on record?
Its IC50 is 4.66 ± 0.051 µM.

Which IC50 does the source give for Cc1ccc(C=C2Oc3cc(Cl)cc([N+](=O)[O-])c3C2=O)c(C)c1 [Compound 18, 6-Chloro-2-(2,4-dimethylbenzylidene)-4-nitrobenzofuran-3(2H)-one] here?
The IC50 was 1.15 ± 0.043 µM.

With O=C(C=Cc1ccco1)c1cc(Br)cc(Br)c1O [Compound 1, 1-(3,5-Dibromo-2-hydroxyphenyl)-3-(furan-2-yl)prop-2-en-1-one] as the molecule, how does the IC50 read?
The IC50 was 4.31 ± 0.154 µM.

Same assay, conditions: ratio of IC50 values vs standard KH2PO4

Which “fold higher inhibition compared to KH2PO4” value does the source give for COc1ccc(C=C2Oc3cc(Cl)cc([N+](=O)[O-])c3C2=O)cc1 [Compound 20, 6-Chloro-2-(4-methoxybenzylidene)-4-nitrobenzofuran-3(2H)-one] here?
Its value is roughly 2.6 fold.

From paper PMC9042899 (RSC Advances, 2021)
